These results are taken from ChEMBL document CHEMBL3272232, “Inhibitors of folate biosynthesis. 1. Inhibition of dihydroneopterin aldolase by pteridine derivatives” (J Med Chem, 1977).

Each structure is given as a SMILES string. Converted amounts (≈) assume the structure as drawn.

In assay [1] the test system is Escherichia coli. Kind of assay: Inhibition of Escherichia coli dihydroneopterin aldolase assessed as [14C]glycolaldehyde formation using [14C]neopterin substrate at 50 ug/ml by scintillation counting. The procedure, abridged:
(§1)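 Enzyme from E. coli B grown in corn steep liquor medium with methionine and glutamic acid, homogenized, cleared of debris and heat-treated. Substrate is 14C-neopterin with unlabeled neopterin, reduced by dithionite to dihydroneopterin in ammonium acetate pH 9.6 with EDTA and mercaptoethanol. Test pteridines are dithionite-reduced. Incubation runs 30 min at 37 °C in the dark and is stopped with Norit A in 2 N acetic acid. The supernatant is scintillation counted.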

In assay [2] the test system is Escherichia coli. The assay can be described thus: Inhibition of Escherichia coli dihydroneopterin aldolase assessed as [14C]glycolaldehyde formation using [14C]neopterin substrate by scintillation counting. The procedure, abridged: as §1

A word on the inhibition: it is the share of the control response that was lost under treatment. For the compound `Nc1nc2c(c(=O)[nH]1)N=C(C=O)CN2`, the inhibition in assay [1] was 75%.

Regarding `CC1=Nc2c(O)nc(N)nc2NC1`, the ID50 in assay [2] was above 50 µg/mL. Still for that read-out and setting: the result for `CC(C)C1=Nc2c(N)nc(N)nc2NC1C(C)C` (stereo unspecified) reads above 50 µg/mL; that for `Nc1nc(O)c2c(n1)NCC(/C=N/O)=N2`, above 50 µg/mL. With `CC1(C)Nc2nc(N)nc(O)c2N=C1CO`, in assay [2], the ID50 is 1 µg/mL (≈ 4.48 µM).

For `OCC1=Nc2c(O)nc(S)nc2NC1`, the ID50 in assay [2] is above 50 µg/mL. Same read-out and setting: the result for `CCCCCCCCC1=Nc2c(O)nc(N)nc2NC1` reads above 50 µg/mL; that for `CCOC(OCC)C1=Nc2c(O)nc(N)nc2NC1`, above 50 µg/mL. Same read-out and setting: in the case of `Nc1nc(O)c2c(n1)NCC=N2` it was above 50 µg/mL.

Take `Nc1nc(O)c2c(n1)NC(CO)C=N2` (stereo unspecified): the ID50 in assay [2] was above 50 µg/mL. On the same count and under the same terms, the result for `Nc1nc(O)c2c(n1)NCC(CCCc1ccccc1)=N2` reads above 50 µg/mL; that for `Nc1nc(O)c2c(n1)NC(O)C(C(=O)O)=N2` (stereo unspecified), above 50 µg/mL. Still for that read-out and setting: the result for `Nc1nc(O)c2c(n1)NCC(C(=O)O)=N2` reads above 50 µg/mL. Still for that read-out and setting: the result for `Nc1nc2c(c(=O)[nH]1)N=C(CO)CN2` reads 30 µg/mL (≈ 154 µM); that for `Nc1nc(N)c2c(n1)NCC(CO)=N2`, above 50 µg/mL; that for `NC(=O)C1=Nc2c(O)nc(N)nc2NC1`, 5 µg/mL (≈ 24 µM).
